Measurements taken from paper PMC2704382 (Cell, 2009).

B1: Wnt3a: recombinant Wnt3a protein (protein, UniProt P56704 19-352, looked up)
Protein Wnt-3a: SYPIWWSLAVGPQYSSLGSQPILCASIPGLVPKQLRFCRNYVEIMPSVAEGIKIGIQECQHQFRGRRWNCTTVHDSLAIFGPVLDKATRESAFVHAIASAGVAFAVTRSCAEGTAAICGCSSRHQGSPGKGWKWGGCSEDIEFGGMVSREFADARENRPDARSAMNRHNNEAGRQAIASHMHLKCKCHGLSGSCEVKTCWWSQPDFRAIGDFLKDKYDSASEMVVEKHRESRGWVETLRPRYTYFKVPTERDLVYYEASPNFCEPNPETGSFGTRDRTCNVSSHGIDGCDLLCCGRGHNARAERRREKCRCVFHWCCYVSCQECTRVYDVHTCK
B2: DISC1 356–595: GST-tagged DISC1 protein fragment spanning residues 356–595 (protein)
chain: LKLQKCQEKVVEDGDYDTAETLRQRLEELEQEKGRLSWALPSQQPALRSFLGYLAAQIQVALHGATQRAGSDDPEAPLEGQLRTTAQDSLPASITRRDWLIREKQRLQKEIEALQARMSALEAKEKRLSQELEEQEVLLRWPGCDLMALVAQMSPGQLQEVSKALGETLTSANQAPFQVEPPETLRSLRERTKSLNLAVRELTAQVCSGEKLCSSLRRRLSDLDTRLPALLEAKMLALSG
modifications: left off: GST, end not stated, kept
B3: DISC1 221–355: GST-tagged DISC1 protein fragment spanning 221–355 (protein, UniProt Q9NRI5 221-355, looked up, fragment)
chain: GERGEAEGCPPSREAESHCQSPQEMGAKAASLDGPHEDPRCLSRPFSLLATRVSADLAQAARNSSRPERDMHSLPDMDPGSSSSLDPSLAGCGGDGSSGSGDAHSWDTLLRKWEPVLRDCLLRNRRQMEVISLRL
modifications: GST tag

What was measured:
AHPs = assay: AHP cell proliferation assay; type: cell-based; settings: 200 ng/ml in culture medium; cell numbers counted for 2 days; n=3
Procedure, shortened: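 Adult hippocampal progenitors transduced 2 days with GFP-expressing lentivirus (control, DISC1 shRNA or WT-hDISC1), then FACS-sorted on GFP. 2×10^4 cells seeded per well in medium with recombinant Wnt3a (200 ng/ml) or vehicle. Cells counted each day for 2 days; n=3.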

GSK3β [1] = type: binding; settings: GST-tagged DISC1 fragments, purified His-tagged GSK3β, in vitro
GSK3β [2] = assay: In vitro GSK3β kinase assay; type: biochemical; settings: 2 µM protein

Molecule | Proliferation of AHPs (AHPs) | Interaction with GSK3β (GSK3β [1]) | Inhibition of GSK3β autophosphorylation (GSK3β [2])
B1 | significantly stimulated |  | 
B2 |  | strong interactions | started to inhibit
B3 |  |  | started to inhibit
